Results taken from ChEMBL document CHEMBL3396951, “Design, synthesis and SAR studies of GABA uptake inhibitors derived from 2-substituted pyrrolidine-2-yl-acetic acids” (Bioorg Med Chem, 2015).

Legend:
[1] = target: T1, Sodium- and chloride-dependent GABA transporter 1 (Mus musculus, UniProt P31648); assay: Inhibition of mouse GAT1 expressed in HEK293 cells by [3H]GABA uptake assay; format: cell-based
[2] = target: T2, GABA transporter 2 (Mus musculus) (UniProt P31651); assay: Inhibition of mouse GAT2 expressed in HEK293 cells assessed as remaining [3H]GABA uptake at 100 uM by [3H]GABA uptake assay; format: cell-based
T2 sequence (whole entry): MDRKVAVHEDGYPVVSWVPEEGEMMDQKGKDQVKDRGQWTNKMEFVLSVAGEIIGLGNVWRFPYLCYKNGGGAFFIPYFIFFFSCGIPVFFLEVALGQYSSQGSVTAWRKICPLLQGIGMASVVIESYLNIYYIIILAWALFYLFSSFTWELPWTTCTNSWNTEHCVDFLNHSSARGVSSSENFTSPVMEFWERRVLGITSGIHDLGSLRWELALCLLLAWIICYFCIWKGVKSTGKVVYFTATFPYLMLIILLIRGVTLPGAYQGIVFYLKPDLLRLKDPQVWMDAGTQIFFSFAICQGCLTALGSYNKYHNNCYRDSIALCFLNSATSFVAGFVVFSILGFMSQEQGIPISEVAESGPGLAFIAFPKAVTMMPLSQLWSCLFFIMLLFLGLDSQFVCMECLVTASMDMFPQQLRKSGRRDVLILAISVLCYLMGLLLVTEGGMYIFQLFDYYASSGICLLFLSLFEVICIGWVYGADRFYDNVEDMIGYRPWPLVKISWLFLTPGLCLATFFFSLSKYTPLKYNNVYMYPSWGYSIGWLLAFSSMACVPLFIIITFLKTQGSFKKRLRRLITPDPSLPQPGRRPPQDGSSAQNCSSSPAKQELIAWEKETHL
Procedure, shortened: (§1)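 Transfected HEK293 cells (mGAT1–4) tested for [3H]GABA uptake at 100 µM test substance. Remaining uptake is expressed against a control without inhibitor.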

[3] = target: T3, GABA transporter 4 (Mus musculus) (UniProt P31650); assay: Inhibition of mouse GAT4 expressed in HEK293 cells assessed as remaining [3H]GABA uptake at 100 uM by [3H]GABA uptake assay; format: cell-based; procedure, shortened: as §1
T3 sequence (whole entry): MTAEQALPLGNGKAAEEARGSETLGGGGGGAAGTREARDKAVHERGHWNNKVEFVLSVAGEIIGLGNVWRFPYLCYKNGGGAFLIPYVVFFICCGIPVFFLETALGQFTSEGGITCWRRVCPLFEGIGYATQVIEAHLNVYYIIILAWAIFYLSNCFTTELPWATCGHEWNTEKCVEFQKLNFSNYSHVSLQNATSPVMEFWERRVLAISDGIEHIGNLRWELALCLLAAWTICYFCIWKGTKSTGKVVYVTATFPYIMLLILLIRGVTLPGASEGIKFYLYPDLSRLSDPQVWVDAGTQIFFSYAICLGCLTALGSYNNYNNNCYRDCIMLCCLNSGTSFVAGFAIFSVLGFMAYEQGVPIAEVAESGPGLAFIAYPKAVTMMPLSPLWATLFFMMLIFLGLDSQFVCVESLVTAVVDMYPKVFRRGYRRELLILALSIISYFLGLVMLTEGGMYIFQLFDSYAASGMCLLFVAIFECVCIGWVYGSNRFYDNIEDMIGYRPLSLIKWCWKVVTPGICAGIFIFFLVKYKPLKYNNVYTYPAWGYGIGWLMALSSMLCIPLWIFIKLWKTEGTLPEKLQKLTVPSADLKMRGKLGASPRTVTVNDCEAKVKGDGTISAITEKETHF

[4] = target: T4, GABA transporter 3 (Mus musculus) (UniProt P31649); assay: Inhibition of mouse GAT3 expressed in HEK293 cells assessed as remaining [3H]GABA uptake at 100 uM by [3H]GABA uptake assay; format: cell-based; procedure, shortened: as §1
T4 sequence (whole entry): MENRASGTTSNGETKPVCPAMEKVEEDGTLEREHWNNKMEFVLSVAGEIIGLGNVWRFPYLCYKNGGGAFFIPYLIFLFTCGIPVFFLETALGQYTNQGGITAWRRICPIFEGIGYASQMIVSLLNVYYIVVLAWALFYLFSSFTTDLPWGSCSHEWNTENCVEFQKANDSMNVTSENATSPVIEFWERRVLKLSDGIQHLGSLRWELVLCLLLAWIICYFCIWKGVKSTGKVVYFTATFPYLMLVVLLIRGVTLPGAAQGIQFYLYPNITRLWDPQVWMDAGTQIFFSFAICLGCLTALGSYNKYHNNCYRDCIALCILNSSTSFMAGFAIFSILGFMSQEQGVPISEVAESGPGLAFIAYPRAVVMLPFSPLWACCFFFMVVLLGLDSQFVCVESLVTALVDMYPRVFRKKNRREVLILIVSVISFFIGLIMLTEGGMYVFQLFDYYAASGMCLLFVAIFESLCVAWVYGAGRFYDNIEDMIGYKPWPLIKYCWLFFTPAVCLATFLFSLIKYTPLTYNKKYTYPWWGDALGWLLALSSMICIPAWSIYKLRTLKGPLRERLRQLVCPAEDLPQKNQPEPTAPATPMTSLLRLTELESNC

[5] = target: T2, GABA transporter 2 (Mus musculus); assay: Inhibition of mouse GAT2 expressed in HEK293 cells assessed as remaining [3H]GABA uptake at 1 mM by [3H]GABA uptake assay; format: cell-based
Procedure, shortened: (§2)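 Radioactive [3H]GABA uptake run in HEK293 cells expressing mGAT1–4 with 1 mM test substance. Readout is % remaining uptake relative to an inhibitor-free control.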

GABA transporter 3 = target: T5, GABA transporter 3 (Mus musculus, UniProt P31649); assay: Inhibition of mouse GAT3 expressed in HEK293 cells by [3H]GABA uptake assay; format: cell-based
T5 sequence (P31649 whole entry): T4 sequence (whole entry)

GABA transporter 4 = target: T6, GABA transporter 4 (Mus musculus, UniProt P31650); assay: Inhibition of mouse GAT4 expressed in HEK293 cells by [3H]GABA uptake assay; format: cell-based
T6 sequence (P31650 whole entry): T3 sequence (whole entry)

Mus musculus = species: Mus musculus; assay: Selectivity for mouse GAT1 over mouse GAT4
[6] = target: T7, Sodium- and chloride-dependent GABA transporter 1 (Homo sapiens, UniProt P30531); assay: Binding affinity to human GAT1 expressed in HEK293 cells using NO71156 as unlabelled marker by LC-ESI-MS-MS based competitive MS binding assay; format: cell-based
T7 sequence (P30531 whole entry): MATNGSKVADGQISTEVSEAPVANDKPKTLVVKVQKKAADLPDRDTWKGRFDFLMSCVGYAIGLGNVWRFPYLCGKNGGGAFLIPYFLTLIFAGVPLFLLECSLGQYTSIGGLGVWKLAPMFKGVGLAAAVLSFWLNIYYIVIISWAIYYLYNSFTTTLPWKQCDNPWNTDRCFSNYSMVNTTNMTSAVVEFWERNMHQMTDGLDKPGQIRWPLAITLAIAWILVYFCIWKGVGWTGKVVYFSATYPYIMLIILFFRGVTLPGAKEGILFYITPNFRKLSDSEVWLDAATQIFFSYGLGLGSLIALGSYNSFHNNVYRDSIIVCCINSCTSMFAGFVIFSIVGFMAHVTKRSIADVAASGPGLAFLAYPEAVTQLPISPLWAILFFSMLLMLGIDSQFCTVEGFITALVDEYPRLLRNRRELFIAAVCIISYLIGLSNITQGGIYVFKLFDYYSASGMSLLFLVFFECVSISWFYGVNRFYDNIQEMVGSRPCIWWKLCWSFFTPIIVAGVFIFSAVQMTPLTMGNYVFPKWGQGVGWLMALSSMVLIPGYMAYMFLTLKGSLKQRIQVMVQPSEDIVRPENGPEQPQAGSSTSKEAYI
Procedure, shortened: (§3)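 Competitive MS Binding Assay using membrane preparations from HEK293 cells expressing the transporter. hGAT-1 membranes were prepared the same way as mGAT1 membranes. Affinity reported as pKi ± SEM from three independent experiments.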

[7] = target: T7, Sodium- and chloride-dependent GABA transporter 1; assay: Inhibition of human GAT1 expressed in HEK293 cells by [3H]GABA uptake assay; format: cell-based
[8] = target: T1, Sodium- and chloride-dependent GABA transporter 1; assay: Binding affinity to mouse GAT1 expressed in HEK293 cells using NO71156 as unlabelled marker by LC-ESI-MS-MS based competitive MS binding assay; format: cell-based; procedure, shortened: as §3
GABA transporter 2 = target: T8, GABA transporter 2 (Mus musculus, UniProt P31651); assay: Inhibition of mouse GAT2 expressed in HEK293 cells by [3H]GABA uptake assay; format: cell-based
T8 sequence (P31651 whole entry): T2 sequence (whole entry)
Procedure, shortened: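 [3H]GABA uptake inhibition in HEK293 cells expressing mGAT1–4 or hGAT-1, reported as pIC50 (mean ± SEM, n = 3 independent experiments). The hGAT-1 assay matched the mGAT1 assay except that HEK293 […] expressing hGAT-1 was used.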

[9] = target: T4, GABA transporter 3 (Mus musculus); assay: Inhibition of mouse GAT3 expressed in HEK293 cells assessed as remaining [3H]GABA uptake at 1 mM by [3H]GABA uptake assay; format: cell-based; procedure, shortened: as §2
[10] = target: T3, GABA transporter 4 (Mus musculus); assay: Inhibition of mouse GAT4 expressed in HEK293 cells assessed as remaining [3H]GABA uptake at 1 mM by [3H]GABA uptake assay; format: cell-based; procedure, shortened: as §2
[11] = target: Sodium- and chloride-dependent GABA transporter 1 (Mus musculus) (UniProt P31648); assay: Inhibition of mouse GAT1 expressed in HEK293 cells assessed as remaining [3H]GABA uptake at 1 mM by [3H]GABA uptake assay; format: cell-based; procedure, shortened: as §2
[12] = target: Sodium- and chloride-dependent GABA transporter 1 (Mus musculus) (UniProt P31648); assay: Inhibition of mouse GAT1 expressed in HEK293 cells assessed as remaining [3H]GABA uptake at 100 uM by [3H]GABA uptake assay; format: cell-based; procedure, shortened: as §1

IC50 [1] [µM] | Activity [2] [%] | Activity [5] [%] | IC50 (GABA transporter 3) [µM] | IC50 (GABA transporter 4) [µM] | Ki [6] [µM] | Ki [8] [µM] | Activity [11] [%] | also measured | Compound
34.7 | 61 |  |  |  |  |  |  | Activity [3]: 83%; Activity [4]: 71% | N[C@H](C(=O)O)[C@H]1CCCN1CCC=C(c1ccccc1)c1ccccc1 (racemic)
240 |  | 81 | 339 | 1120 |  |  |  |  | O=C(O)C[C@H]1CCCN1
3.39 | 63 |  |  |  | 1.1 | 1.07 |  | Selectivity ratio (Mus musculus): > 29; IC50 [7]: 4.17 µM; Activity [3]: 74%; Activity [4]: 90% | Cc1ccsc1C(=CCCN1CCC[C@@H]1[C@@H](O)C(=O)O)c1sccc1C (racemic)
14.1 |  |  | 30.2 | 31.6 | 20.4 | 17.4 |  | IC50 (GABA transporter 2): 42.7 µM | Cc1ccsc1C(=CCCN1CCC[C@@H]1[C@@H](N)C(=O)O)c1sccc1C (racemic)
123 |  |  | 26.9 | 21.4 |  |  |  | IC50 (GABA transporter 2): 158 µM | N[C@@H](C(=O)O)[C@H]1CCCN1 (racemic)
100 |  |  |  | 100 | 19.1 | 37.2 |  | IC50 (GABA transporter 2): 100 µM; Activity [4]: 63% | Cc1ccsc1C(=CCCN1CCC[C@@H]1[C@H](N)C(=O)O)c1sccc1C (racemic)
1000 |  |  | 36.3 | 14.1 |  |  |  | Selectivity ratio (Mus musculus): > 71; IC50 (GABA transporter 2): 170 µM | O=C(O)[C@H](O)[C@H]1CCCN1 (racemic)
 |  | 108 |  |  |  |  | 83 | Activity [9]: 93%; Activity [10]: 95% | CC(C)(C(=O)O)[C@H]1CCCN1 (racemic)
 |  | 82 |  |  |  |  | 78 | Activity [9]: 78%; Activity [10]: 95% | CCC(C(=O)O)[C@H]1CCCN1 (mixture of isomers)
 |  |  |  |  |  | 0.0372 |  |  | Cc1ccsc1C(=CCCN1CCC[C@@H](C(=O)O)C1)c1sccc1C [TIAGABINE]
 |  | 91 |  |  |  |  | 92 | Activity [9]: 73%; Activity [10]: 110% | O=C(O)C1([C@H]2CCCN2)CCC1 (racemic)
407 |  | 77 | 141 | 309 |  |  |  |  | O=C(O)C[C@@H]1CCCN1
2.29 | 60 |  | 100 |  | 0.214 | 0.145 |  | IC50 [7]: 1.91 µM; Activity [3]: 55% | O=C(O)[C@@H](O)[C@H]1CCCN1CCC=C(c1ccccc1)c1ccccc1 (racemic)
 | 56 |  | 17 | 5.75 |  |  |  | Activity [12]: 68% | COc1ccc(C(OCCN2CCC[C@@H]2[C@@H](O)C(=O)O)(c2ccc(OC)cc2)c2ccc(OC)cc2)cc1 (racemic)
25.1 | 89 |  |  |  | 3.98 | 3.89 |  | IC50 [7]: 13.8 µM; Activity [3]: 59%; Activity [4]: 97% | O=C(O)[C@H](O)[C@H]1CCCN1CCC=C(c1ccccc1)c1ccccc1 (racemic)
49 | 66 |  | 11.5 | 17.4 |  |  |  |  | N[C@@H](C(=O)O)[C@H]1CCCN1CCC=C(c1ccccc1)c1ccccc1 (racemic)
 |  | 95 | 269 |  |  |  | 53 | Activity [10]: 61% | O=C(O)[C@@H](O)[C@H]1CCCN1 (racemic)
 |  | 52 |  | 372 |  |  | 1 | Activity [9]: 59% | N[C@H](C(=O)O)[C@H]1CCCN1 (racemic)
2.14 | 58 |  | 42.7 |  | 0.0661 | 0.102 |  | Selectivity ratio (Mus musculus): > 47; IC50 [7]: 0.724 µM; Activity [3]: 59% | Cc1ccsc1C(=CCCN1CCC[C@@H]1[C@H](O)C(=O)O)c1sccc1C (racemic)
 |  | 59 | 309 | 339 |  |  | 83 |  | CC(C(=O)O)[C@H]1CCCN1 (mixture of isomers)
